Most compounds without a hit are left out; they make up all but 2.7% or so of the library.
OXTR potentiate: potentiators of human oxytocin receptor; actives 0.061% (n = 320,000); P30559; CHO-OTR cells, Fluo-8 calcium fluorescence, potentiator mode; 0% = oxytocin EC15, 100% = EC100; activation, % at 3 µM;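 active = activation above that plate's cutoff, the mean activation of tested compounds plus 3 SD, cut at about 6.6% in these data, passing the limit was not always enough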;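 also: 100% uses oxytocin at 75 nM as the full agonist control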
Target sequence (P30559 whole entry, looked up): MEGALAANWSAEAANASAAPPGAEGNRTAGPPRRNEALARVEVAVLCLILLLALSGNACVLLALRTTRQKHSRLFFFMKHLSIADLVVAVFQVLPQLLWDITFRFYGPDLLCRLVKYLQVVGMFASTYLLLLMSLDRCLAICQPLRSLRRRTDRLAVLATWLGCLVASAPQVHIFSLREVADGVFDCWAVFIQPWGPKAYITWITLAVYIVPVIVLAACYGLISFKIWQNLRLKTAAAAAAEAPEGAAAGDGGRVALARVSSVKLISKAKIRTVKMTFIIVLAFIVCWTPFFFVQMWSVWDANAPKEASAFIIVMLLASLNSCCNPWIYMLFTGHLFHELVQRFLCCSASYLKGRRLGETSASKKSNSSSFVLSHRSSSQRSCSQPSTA
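Material: CHO-OTR cells, human receptor; compound dosing: single dose, 3.0 µM nominal final compound concentration; schedule: 6 min compound pre-incubation at room temperature, 100 s kinetic read; measured by: kinetic Fluo-8 calcium fluorescence; read-out basis: % activation vs EC15 and EC100 oxytocin; controls: EC15 oxytocin alone as 0%, 75 nM oxytocin as 100%; replicates: singlicate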
CHO parental Ca: signal in parental CHO cells, OX1R antagonist counter-screen; parental CHO-K1, ATP-induced calcium, Fluo-8 fluorescence; inhibition, % at 5.6 µM; actives 0.63% (n = 330,000); AID 463079;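 active = inhibition above that plate's mean sample inhibition plus 3 SD, cut at about 26% in these data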;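 also: 0% = ATP-challenged DMSO wells and 100% = DMSO wells without ATP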
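Material: Parental CHO cells | Reagent: ATP | Compound dosing: Single nominal dose of 5.6 µM per compound | Detection: Intracellular calcium via Fluo-8 no-wash fluorescent dye | Read-out: % inhibition of ATP-induced calcium mobilization | Benchmarks: Low control ATP plus DMSO, high control DMSO only | Replicates: Singlicate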
OX1R antag-1: OX1R (human) antagonism. OX1R-expressing cells, FRET antagonist read-out. inhibition, % at 6.6 µM. actives 1.8% (n = 330,000); in the data active = inhibition mostly above about 38%, no sharp cut-off; inactive = mostly below about 40%;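 also: 0% = agonist challenge alone and 100% = reference antagonist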
OXTR agonist: human OXTR agonism. actives 0.32% (n = 320,000). activation, % at 3 µM. CHO-OTR cells, Fluo-8 calcium fluorescence; normalized: DMSO 0%, oxytocin 100%. P30559;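 active = activation above the mean of all tested compounds plus 3 SD, cutoff set per screening run, cut at about 20% in these data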;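 also: peak over basal fluorescence ratio from a 100 s FLIPR kinetic read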
OX1R antag-2: blocks the human orexin 1 receptor; O43613; inhibition, % at 5 µM; CHO/OX1R cells, Fluo-8 calcium fluorescence, orexin A; actives 0.43% (n = 330,000);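 active = inhibition above its plate's threshold, mean inhibition of all tested compounds on the plate plus 3 SD, cut at about 37% in these data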;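 also: 0% = orexin A challenge wells and 100% = SB-334867-A antagonist wells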
V1R ag counter: activates human V1a receptor in oxytocin agonist counter-screen. P37288. CHO-V1R cells, Fluo-8 calcium fluorescence, agonist mode; 0% DMSO, 100% 3 nM vasopressin. activation, % at 3 µM. actives 0.25% (n = 320,000). AID 2797;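 active = activation above the mean activation of all tested compounds plus 3 SD, per screening run, cut at about 20% in these data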;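 also: signal is peak over basal fluorescence ratio across a 100 second FLIPR read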
Target sequence (P37288 whole entry, looked up): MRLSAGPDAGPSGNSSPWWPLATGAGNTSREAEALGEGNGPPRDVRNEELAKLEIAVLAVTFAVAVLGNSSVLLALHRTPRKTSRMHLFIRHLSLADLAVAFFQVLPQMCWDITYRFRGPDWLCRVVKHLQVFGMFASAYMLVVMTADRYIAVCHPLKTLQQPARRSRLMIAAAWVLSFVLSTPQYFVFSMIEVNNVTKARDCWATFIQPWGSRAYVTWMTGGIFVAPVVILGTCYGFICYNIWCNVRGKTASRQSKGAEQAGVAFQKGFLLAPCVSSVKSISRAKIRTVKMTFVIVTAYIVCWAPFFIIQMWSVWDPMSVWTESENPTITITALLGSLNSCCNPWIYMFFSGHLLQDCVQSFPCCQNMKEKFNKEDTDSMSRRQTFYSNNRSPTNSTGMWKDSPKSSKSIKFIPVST
OXTR pot confirm: human OXTR potentiation, confirmation; shares compounds with OXTR potentiate; CHO-OTR cells, Fluo-8 calcium fluorescence; scaled from low-dose to maximal oxytocin; AID 434985; activation, % at 3 µM; 180 tested, under 10 active;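 active = mean percent activation over triplicates above a cutoff set from solvent-only control plates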;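 also: compounds tested in the presence of an EC15 dose of oxytocin; 0% = EC15 oxytocin with DMSO and 100% = EC100 oxytocin with DMSO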
An asterisk follows results filed as active; . = no result shown.

SMILES | OXTR potentiate | CHO parental Ca | OX1R antag-1 | OXTR agonist | OX1R antag-2 | V1R ag counter | OXTR pot confirm
O=C(NCc1ccco1)c1ccc2c(c1)S(=O)(=O)c1ccccc1C2=O | -1.7 | -10.9 | 49.2 | -1.3 | -24.8 | -0.1 | .
Cc1ccc(NC(=S)N(C)Cc2cn(C)c3ccccc23)cc1 | -5.2 | -8.4 | 13.6 | 0.0 | -4.0 | 0.8 | .
CCOC(=O)N1CCN(C(=O)CSCC(=O)Nc2nc(-c3ccc(OC)cc3)cs2)CC1 | -1.0 | -20.1 | 5.4 | 5.3 | -27.0 | 2.4 | .
Cc1ccc(CN2C(=O)C(C)Nc3ncnc(N4CCN(c5ccccn5)CC4)c32)cc1 (stereo unspecified) | -10.4 | -27.4 | 20.5 | -0.3 | -22.8 | -0.7 | .
CC[C@@]1(O)C(=O)OCc2c1cc1n(c2=O)Cc2cc3c(N)cccc3nc2-1 | 14.6* | -3.5 | 51.8 | -0.4 | -10.9 | 0.2 | -3.1
COC(CN(C)C(=O)C1CCCN(S(=O)(=O)c2ccc3c(c2)oc(=O)n3C)C1)OC (stereo unspecified) | -5.5 | -5.6 | 13.0 | 0.5 | -1.0 | 2.0 | .
CN(C)CC(O)COC(c1ccccc1)c1ccccc1 (stereo unspecified) | 10.8* | -3.0 | 8.2 | 0.8 | -10.4 | 2.7 | 1.2
O=C(COc1ncnc2ccc(Br)cc12)NC1CCCC1 | 12.7* | -12.6 | -3.5 | 1.1 | 10.1 | 0.4 | -5.8
Cc1ccc(S(=O)(=O)N2CCN(C(=O)COC(=O)c3cnc(C)cn3)CC2)c(C)c1 | -8.0 | -9.9 | 23.4 | -1.7 | -24.7 | -1.5 | .
O=C(Nc1ccccc1C(F)(F)F)N1CCN(c2ccc3nncn3n2)CC1 | 1.8 | -5.8 | 8.8 | 0.9 | -4.7 | 0.5 | .
O=C(Cc1ccccc1)NNS(=O)(=O)c1ccccc1[N+](=O)[O-] | 4.7 | 4.0 | 4.5 | 0.1 | -5.7 | 0.5 | .
O=C1c2cccc3cccc(c23)C(=O)N1c1nccs1 | -2.2 | -0.6 | 29.5 | 1.2 | -17.4 | 0.5 | .
CCCN(CCC)CCNC(=O)CCC(=O)Nc1ccc2nc(N3CCN(C)CC3)cc(C)c2c1 | 12.3* | -3.1 | 5.2 | 0.3 | -8.0 | 0.6 | -0.9
CCOC(=O)c1c(CN2CCC(C)CC2)oc2ccc(OC)cc12 | 11.9* | -9.1 | 10.7 | -2.3 | -30.1 | -1.0 | -5.5
c1ccc(-c2noc(CSc3nc4ccccc4o3)n2)cc1 | 12.7* | -14.1 | 18.8 | -1.1 | -24.1 | -1.5 | -5.8
CC(=O)NC1=NN(C(C)=O)C(C)(CCS(=O)(=O)c2ccc(Br)cc2)S1 (stereo unspecified) | 13.3* | -8.1 | 2.4 | 2.5 | -24.0 | 1.1 | -5.6
CCCC(=O)Nc1cc(S(=O)(=O)N2CCOCC2)ccc1N1CCCCC1 | 12.5* | -12.5 | 15.0 | -0.6 | -7.7 | 0.0 | -7.1
CCOC(=O)N[C@H](Cc1c[nH]c2ccccc12)C(=O)NC1CC1 | 10.4* | -0.9 | 10.0 | 1.2 | -15.1 | 0.4 | -1.6
Cc1cc(/C=C2\C(=N)N3N=C(CC(=O)N4CCOCC4)SC3=NC2=O)c(C)n1Cc1ccccc1 | 3.6 | -9.5 | 10.3 | 0.6 | -8.7 | 0.1 | .
FC(F)(F)c1ccc(C2NCCc3sccc32)cc1 (stereo unspecified) | -5.3 | -22.1 | 30.2 | 1.1 | -25.6 | 3.1 | .
CCCCn1c(N)c(N(CC)C(=O)c2ccc(-c3ccc(Cl)cc3)o2)c(=O)[nH]c1=O | 11.5* | -20.1 | 2.5 | -0.1 | -30.0 | 0.0 | -10.7
Cc1ccccc1-c1nc(CN(C)C(C)c2ccon2)c(C)o1 (stereo unspecified) | 12.8* | -25.3 | 29.4 | -1.3 | -34.8 | -1.2 | -0.7
O=C(Nc1ccc(N2CCN(C(=O)c3ccccc3F)CC2)cc1)c1ncn[nH]1 | -9.0 | 6.1 | 3.5 | -0.3 | -7.6 | 0.1 | .
N#Cc1ccc(CN2CCN(C(=O)c3ccc(S(=O)(=O)NCc4ccco4)cc3)CC2)cc1 | -7.2 | -25.2 | 4.4 | 4.6 | -11.9 | 5.5 | .
O=C(Nc1nc(-c2ccc3c(c2)OCCO3)cs1)c1ccco1 | -11.9 | -10.6 | 35.2 | 0.4 | -3.6 | -1.0 | .
SMILES | OXTR potentiate | CHO parental Ca | OX1R antag-1 | OXTR agonist | OX1R antag-2 | V1R ag counter | OXTR pot confirm
CCN1CCc2c(sc(NC(=O)Cc3ccccc3)c2C(N)=O)C1 | -8.6 | 0.7 | 1.1 | -0.1 | -5.8 | 0.3 | .
CCOC(=O)NC(=O)/C(C#N)=C\Nc1ccc(Cl)cc1Cl | -2.8 | -8.2 | 6.5 | -0.8 | -12.9 | -0.3 | .
CCN1CCN(S(=O)(=O)c2cccc3nsnc23)CC1 | -2.0 | -2.2 | 40.0 | -0.9 | -11.7 | 0.4 | .
COc1ccccc1CNC(=O)C1CCC(CNc2c(N3CCC(C)CC3)c(=O)c2=O)CC1 (stereo unspecified) | -16.9 | -2.0 | 9.7 | -0.4 | -20.3 | 4.5 | .
CC(C)CN(C(=O)CSc1nnc2ccccn12)C1CCS(=O)(=O)C1 (stereo unspecified) | 14.5* | -2.6 | 5.2 | 1.1 | 0.8 | 1.7 | -6.9
O=C(NCCc1ccco1)C(=O)NCC1CCCN1S(=O)(=O)c1ccccc1 (stereo unspecified) | -4.0 | -27.6 | 29.6 | -0.4 | 22.3 | -0.5 | .
O=C(Nn1c(C2CCC2)nc2ccccc2c1=O)C1CCC1 | 12.5* | -12.3 | 13.9 | -1.7 | -8.8 | -0.7 | -8.2
CC(=O)c1ccc(OCCCCCCCOc2ccc(C(C)=O)cc2)cc1 | -18.1 | 2.1 | 4.0 | 0.0 | -0.7 | 0.4 | .
Cc1sc(NC(=O)CS(=O)(=O)c2ccccc2)c(C(N)=O)c1C | 8.1* | -10.7 | 18.9 | -1.5 | -18.7 | 0.1 | -7.8
COc1cc(/C=N/NC(=S)NCCN2CCOCC2)ccc1O | 12.3* | -7.4 | 13.0 | 0.1 | -13.1 | -0.4 | -11.3
Cc1cccnc1Nc1ncnc(N)c1[N+](=O)[O-] | 10.9* | 1.2 | 12.7 | 0.8 | -7.3 | 0.9 | -4.3
O=c1cc(-c2c(F)c(F)c(F)c(F)c2F)oc2c(F)c(F)c(F)c(F)c12 | 19.2* | 68.0* | 44.7* | -1.9 | 42.5* | -1.1 | 11.0*
O=C(NNC(=O)c1ccc(-c2ccccc2)cc1)c1ccccc1 | 12.2* | -3.1 | 1.2 | 2.4 | -15.5 | 0.6 | -8.8
Cc1cc(C(=O)N2CCN(CCc3ccccc3)CC2)no1 | 10.3* | -10.8 | 11.2 | 1.0 | -9.9 | -0.5 | -2.5
COc1ccc(NC(=O)/C(Cl)=C(/Cl)S(=O)Cc2ccccc2)cn1 (stereo unspecified) | 19.6* | 6.6 | 5.8 | -1.0 | 7.2 | 1.4 | 4.8
O=C(N/N=C/c1cn(-c2ccccc2)nc1-c1ccccc1)c1ccco1 | 9.9* | -14.0 | 17.9 | -1.3 | -20.6 | -0.9 | -2.5
Nc1nonc1-n1nnc(C(=O)N/N=C/c2ccncc2)c1-c1ccccc1 | -0.2 | -9.9 | 19.7 | 3.1 | -16.4 | 1.7 | .
CC1=NN(C(N)=S)C(=O)C1N=Nc1ccc(S(N)(=O)=O)cc1 (stereo unspecified) | -7.0 | 8.3 | 16.9 | 0.5 | -10.1 | 0.2 | .

Source: PubChem
